For 38 variants, yeast fitness results are on record in the RNAGym collection of RNA variant scans (doi:10.1126/science.aae0568).

Variants at the floor of the assay were thinned out. A value given as a limit tells only on which side of the number the result lay.

B1: tRNA (parent)
chain: GUUCCGUUGGCGUAAUGGUAACGCGUCUCCCUCCUAAGGAGAAGACUGCGGGUUCGAGUCCCGUACGGAACG

The variants in the data set derive from B1. The experiment in a line: yeast fitness relative to wild type (ratio to wild type); higher = fitter; tRNA-Arg(CCU), competitive growth, 37 C, YPD. In short, it runs like this:
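Amplicons of the tRNA-Arg(CCU) gene were sequenced, 100-nucleotide paired-end, from the start population and from each end population of a pooled yeast competition. The competition, in six parallel replicates, lasted 24 hours in YPD at 37°C. Fitness relative to wild type was calculated from changes in genotype frequencies. Genotypes had to have ≥ 100 starting reads, and estimates < 0.5 were set to 0.5.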
For the variant GUUCCGUUGGCGUUAUAGUAACGCGUCUCCCUCCUAAGGAGAUGACUGCGGGUUCGAGUCCCGUACGGAACG [A14U G17A A43U], the yeast fitness is at most 0.5.
The same measure for GUUCCGUUGGCGUUAUGGUAACGCGUCUCCCUCCUAAGGAGAAGACUGCGGGUUAGAGUCCUGUAUGGAACG [A14U C55A C62U C66U]: 0.553; for GUUCCGUUGGCGUUAUCGUAACGCGUCCCGCUCCUAAGGACCAGACCGCAGGUUCGAGUCCAGUACGGAACG [A14U G17C U28C C30G G41C A42C U47C G50A C62A]: at most 0.5; for GUUCCGUUGGCGUUAUGAUAACGCGUCUCCCUCCAAAGGAGAAGACUGCGGGUUCGCGUCCUGUACGGAACG [A14U G18A U35A A57C C62U]: at most 0.5.
The same measure for GUUCCGUUGGCGUUAUGGUAACACGUCUGCCUCCUAAGGAGAAGAAUGCGGGUUGGAGUCCCGUACAGAACG [A14U G23A C29G C46A C55G G67A]: at most 0.5.
With GUUCCGUUGGCGUUAUAGUAAUGCGUCUCCCUGCUAAGGAGAAGACUGCGGGUUCGAGUCCCGUACGGAACG [A14U G17A C22U C33G] the figure was 0.567; with GUUCCGUUGGCGUUAUGGUAACGCGUCUCCCUCCUAAGGAGAACACUGCGGGUUCGAGUCCCGUACGGAACG [A14U G44C], 0.673; with GUUCCGUUGGCGUUAUGGUAACGCGUCUCCCUCCUAAGGAGAAAACUGCGGGUUCGAGUCCCGUACGGAACG [A14U G44A], 0.582.
Turning to GUUCCGUUGGCGUUAUGGUAACGCGUCUCCCUCCUAAGGAGAAGACUGCGGGUUCGAGUGCCGUACGGAACG [A14U C60G], the yeast fitness is at most 0.5.
The same measure for GUUCCGUUGGCGUUAUGGUAACGCGUCUCCCUCCUAAGGAGAAGACUGCGGGUUCGAGUACCGUACGGAACG [A14U C60A]: at most 0.5; for GUUCCGUUGGCGUUAUGCUAACGCAUCUCCCUCCUAAGGAGAAGACUGCGGGUUCGAGUCCCGUACGGAGCG [A14U G18C G25A A70G]: at most 0.5.
Turning to GUUCCGUUGGCGUUAUGGUAACACGUCUCCCUCCUAAGGAGAAGACUGCGGGUUCGAGUCCCGAAAGGAACG [A14U G23A U64A C66A], the yeast fitness is at most 0.5.
With GUUCCGUUGGCGUUAUGGUAACGCGUCUCCCUCCUAAGGAGAAGACUGUGGGUUUGAGUCCCGUACGGAACG [A14U C49U C55U] the figure was at most 0.5; with GUUCCGUUGGCGUUAUGGUAACACGUCUGCCUCCUAAGGAGAAGAAUGCGGGUUGGUGUCCUGUACGGAACG [A14U G23A C29G C46A C55G A57U C62U], at most 0.5; with GUUCCGUUGGCGUUAUAGUAACACGUCUCCCUCCUAAGGAGAAGACUGCGGGUUCGAGUCCCGUACGCAACG [A14U G17A G23A G68C], at most 0.5.
With GUUCCGUUGGCGUUAUGGUAACGCGUCUCCCUCCUAAGGAGAAGACUGCGGGUUCGAGUCCCGUACGAAACG [A14U G68A] the figure was 0.721.
GUUCCGUUGGCGUUAUGGUAACCCGUCUCCCUCCUAAGGAGAAGACUGCGGGUUCGAGUCCCGUACGGAACG [A14U G23C]: the yeast fitness came out at 0.508.
The same measure for GUUCCGUUGGCGUUAUGGUAACACGUCUCCCUCCUAAGGAGAAGACUGCGGGUUCGAGUCCCGUACGGAACG [A14U G23A]: at most 0.5; for GUUCCGUUGGCGUUAUGGUAACGCAUUUCCCUCCUAAGGAGAAGACUGCGGGUUGGAGUCCCGUACGGAACG [A14U G25A C27U C55G]: at most 0.5.
With GUUCCGUUGGCGUUAUGGUAACGCGUCUCCCUCCUAAGGAGAAGACUGCGGAUUCAAGUCCCGUACGGAACG [A14U G52A G56A] the figure was at most 0.5; with GUUCCGUUGGCGUUAUGCUAACGCGUCUCCCUCCUAAGCAGAAGACUGGGGGUUCGAGUCCCGUACGGAACG [A14U G18C G39C C49G], at most 0.5.
With GUUCCGUUGGCGUUAUGCUAACGCGUCUCCCUCCUGAGGAGAAGACUGCGGGUUCGAGUCCCGUACGGAACG [A14U G18C A36G] the figure was at most 0.5.
Take GUUCCGUUGGCGUUAUGGUAACGCGUCUCCCUCCUAAGGAGAAGACUGCGGGUUUGAGUCCCGUACGGAACG [A14U C55U]: the yeast fitness is at most 0.5.
On to GUUCCGUUGGCGUUAUUGUAACGAGUCUCGCUCCUAAGGAGAAGACUGCGGGUUCGAGUCCCGUACGGAACG [A14U G17U C24A C30G], for which the yeast fitness was at most 0.5.
With GUUCCGUUGGCGUUAUGGUAACGCGUCUCCCUCCUAAAGAGAAGACUGCGGGUUCGAAUCCCGUACGGAACG [A14U G38A G58A] the figure was at most 0.5; with GUUCCGUUGGCGUUAUGCUAACGCGUCUCCCUCCGAAGGAGAAGACUGAGGGUUCGAGUCCCGUACGAAACG [A14U G18C U35G C49A G68A], 0.59.
In the case of GUUCCGUUGGCGUUAUGGUAACGCGUCUCCCUCCUAAGGAGAAGACUGCGGAUUCGAGUCCCCUACCGUACG [A14U G52A G63C G67C A69U], the yeast fitness was at most 0.5.
With GUUCCGUUGGCGUUAUGGUAACGCGUCUCCCUCCUAAGGAGAAGACUGCGGGUUCGAAUCCCGUACGGAACG [A14U G58A] the figure was 0.629.
With GUUCCGUUGGCGUUAUGAUAACGCGUCUCCCUCCUAAGGGGAAGACUGCGGGUUCGAGUCCAGUACGGAACG [A14U G18A A40G C62A], the yeast fitness was at most 0.5.
The same measure for GUUCCGUUGGCGUUAUCGUAACGCGUCUCCCUCCUAAGGAGAAGACUGCGGGUUCGGGUCCCGUACGGAACG [A14U G17C A57G]: 0.505; for GUUCCGUUGGCGUUAUAGUAACACGUCUCCCUCCUAAGGAGAAGACUGCGGGUUCGAGUCCCGUACGGAACG [A14U G17A G23A]: at most 0.5.
With GUUCCGUUGGCGUUAUGGUAACGCGUCUCCCUCCUAAGGAGAAGACUGCGGGUUCGAGUCCCGUAUGGAACG [A14U C66U] the figure was 0.756; with GUUCCGUUGGCGUUAUGGUAACGCGUCUCCCUCCUAAGGAGAAGACUGCGGGUUCGAGUCCCGUAAGGAACG [A14U C66A], 0.508; with GUUCCGUUGGCGUUAUGAUAACGCGUCUCCCUCCAAAGGAGAAGAGUGCGGGUUCGAGUCCCGUACGGUACG [A14U G18A U35A C46G A69U], 0.591.
The same measure for GUUCCGUUGGCGUUAUGCUAACGCGUCUCCCUCCGAAGGAGAAGACUGAGGGUUCGAGUGCCGUACGAAACG [A14U G18C U35G C49A C60G G68A]: at most 0.5; for GUUCCGUUGGCGUUAUGGUAACGCCUCUCCCUCCUAAGGAGAAGGCUGCGGGUUCGAGUCCCGUACGGUACG [A14U G25C A45G A69U]: at most 0.5; for GUUCCGUUGGCGUUAUGGUAACACGUCUCCCUCCUGAGGAGAAGACUGCGGGUUCGAGUCCCGUACGGAACG [A14U G23A A36G]: at most 0.5.
Turning to GUUCCGUUGGCGUUAUAGUAAUGCGUCUCCCUCCUAAGGAGAAGACUGCGGGUUCGAGUCCCGUACGGAACG [A14U G17A C22U], the yeast fitness was at most 0.5.
